Assay results: ChEMBL document CHEMBL3864121, “Development of ebsulfur analogues as potent antibacterials against methicillin-resistant Staphylococcus aureus” (Bioorg Med Chem, 2016)
Converted amounts (≈) assume the structure as drawn. The source made the active and inactive calls. No cut-off for these calls is given here.

Columns and labels:
Staphylococcus aureus [1] = test: Antibacterial activity against methicillin-sensitive Staphylococcus aureus ATCC 6538 measured after overnight incubation by broth double-dilution method; type: functional
Outline: (§1)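 MIC by broth double-dilution in liquid Mueller-Hinton medium. Values are reported in µg/mL.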

Staphylococcus aureus [2] = test: Antibacterial activity against methicillin-sensitive Staphylococcus aureus ATCC 29213 measured after overnight incubation by broth double-dilution method; type: functional; outline: as §1
Staphylococcus aureus [3] = test: Antibacterial activity against methicillin-resistant Staphylococcus aureus 1 measured after overnight incubation by broth double-dilution method; type: functional; outline: as §1
Staphylococcus aureus [4] = test: Antibacterial activity against methicillin-resistant Staphylococcus aureus C1 measured after overnight incubation by broth double-dilution method; type: functional; outline: as §1
Staphylococcus aureus [5] = test: Antibacterial activity against methicillin-resistant Staphylococcus aureus C14 measured after overnight incubation by broth double-dilution method; type: functional; outline: as §1
Staphylococcus aureus [6] = test: Antibacterial activity against methicillin-resistant Staphylococcus aureus G1 measured after overnight incubation by broth double-dilution method; type: functional; outline: as §1
Staphylococcus aureus [7] = test: Antibacterial activity against methicillin-resistant Staphylococcus aureus G12 measured after overnight incubation by broth double-dilution method; type: functional; outline: as §1
Staphylococcus aureus [8] = test: Antibacterial activity against methicillin-resistant Staphylococcus aureus S14 measured after overnight incubation by broth double-dilution method; type: functional; outline: as §1
Staphylococcus aureus [9] = test: Antibacterial activity against methicillin-resistant Staphylococcus aureus S22 measured after overnight incubation by broth double-dilution method; type: functional; outline: as §1
Staphylococcus aureus [10] = test: Antibacterial activity against methicillin-resistant Staphylococcus aureus USA600 measured after overnight incubation by broth double-dilution method; type: functional; outline: as §1
[11] = tested on: Staphylococcus epidermidis; test: Antibacterial activity against Staphylococcus epidermidis ATCC 35984 measured after overnight incubation by broth double-dilution method; type: functional; conditions: RP62A
Outline: (§2)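 MIC by broth double-dilution in Mueller-Hinton medium. Re-testing at the time-kill inoculum used 1×10^6 CFU/mL.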

Enterococcus faecalis [12] = test: Antibacterial activity against Enterococcus faecalis ATCC 29212 measured after overnight incubation by broth double-dilution method; type: functional; outline: as §2
Enterococcus faecalis [13] = test: Antibacterial activity against Enterococcus faecalis ATCC 49533 measured after overnight incubation by broth double-dilution method; type: functional; outline: as §2
Enterococcus faecium = test: Antibacterial activity against Enterococcus faecium BM4105-RF measured after overnight incubation by broth double-dilution method; type: functional; outline: as §1
Enterococcus = test: Antibacterial activity against Vancomycin-resistant Enterococcus measured after overnight incubation by broth double-dilution method; type: functional; outline: as §1
[14] = tested on: Mycolicibacterium smegmatis; test: Antibacterial activity against Mycobacterium smegmatis MC2-155 measured after overnight incubation by broth double-dilution method; type: functional; conditions: str. MC2 155; outline: as §1
[15] = Cytotoxicity against HEK293 cells assessed as cell death at […] measured after 24 hrs by resazurin dye-based fluorescence analysis relative to untreated control; type: toxicity; conditions: human, hek293, 24 h
Staphylococcus aureus [16] = test: Antibacterial activity against methicillin-sensitive Staphylococcus aureus ATCC 25923 measured after overnight incubation by broth double-dilution method; type: functional; outline: as §1
Staphylococcus aureus [17] = test: Antibacterial activity against methicillin-resistant Staphylococcus aureus ATCC 33591 measured after overnight incubation by broth double-dilution method; type: functional; outline: as §1
Staphylococcus aureus [18] = test: Antibacterial activity against methicillin-resistant Staphylococcus aureus 2 measured after overnight incubation by broth double-dilution method; type: functional; outline: as §1
Staphylococcus aureus [19] = test: Antibacterial activity against methicillin-resistant Staphylococcus aureus BRS3 measured after overnight incubation by broth double-dilution method; type: functional; outline: as §1
Staphylococcus aureus [20] = test: Antibacterial activity against methicillin-resistant Staphylococcus aureus C2 measured after overnight incubation by broth double-dilution method; type: functional; outline: as §1
Staphylococcus aureus [21] = test: Antibacterial activity against methicillin-resistant Staphylococcus aureus C7 measured after overnight incubation by broth double-dilution method; type: functional; outline: as §1
Staphylococcus aureus [22] = test: Antibacterial activity against methicillin-resistant Staphylococcus aureus C16 measured after overnight incubation by broth double-dilution method; type: functional; outline: as §1
Staphylococcus aureus [23] = test: Antibacterial activity against methicillin-resistant Staphylococcus aureus C19 measured after overnight incubation by broth double-dilution method; type: functional; outline: as §1
Staphylococcus aureus [24] = test: Antibacterial activity against methicillin-resistant Staphylococcus aureus G6 measured after overnight incubation by broth double-dilution method; type: functional; outline: as §1
Staphylococcus aureus [25] = test: Antibacterial activity against methicillin-resistant Staphylococcus aureus G14 measured after overnight incubation by broth double-dilution method; type: functional; outline: as §1
Staphylococcus aureus [26] = test: Antibacterial activity against methicillin-resistant Staphylococcus aureus NRS4 measured after overnight incubation by broth double-dilution method; type: functional; outline: as §1
Staphylococcus aureus [27] = test: Antibacterial activity against methicillin-resistant Staphylococcus aureus NRS51 measured after overnight incubation by broth double-dilution method; type: functional; outline: as §1
Staphylococcus aureus [28] = test: Antibacterial activity against methicillin-resistant Staphylococcus aureus NRS77 measured after overnight incubation by broth double-dilution method; type: functional; outline: as §1
Staphylococcus aureus [29] = test: Antibacterial activity against methicillin-resistant Staphylococcus aureus S17 measured after overnight incubation by broth double-dilution method; type: functional; outline: as §1
Staphylococcus aureus [30] = test: Antibacterial activity against methicillin-resistant Staphylococcus aureus S24 measured after overnight incubation by broth double-dilution method; type: functional; outline: as §1
Staphylococcus aureus [31] = test: Antibacterial activity against methicillin-resistant Staphylococcus aureus USA100 measured after overnight incubation by broth double-dilution method; type: functional; outline: as §1
Staphylococcus aureus [32] = test: Antibacterial activity against methicillin-resistant Staphylococcus aureus USA200 measured after overnight incubation by broth double-dilution method; type: functional; outline: as §1
Staphylococcus aureus [33] = test: Antibacterial activity against methicillin-resistant Staphylococcus aureus USA300 measured after overnight incubation by broth double-dilution method; type: functional; outline: as §1
Listeria monocytogenes = test: Antibacterial activity against Listeria monocytogenes ATCC 19115 measured after overnight incubation by broth double-dilution method; type: functional; outline: as §2
Staphylococcus aureus [34] = test: Antibacterial activity against methicillin-resistant Staphylococcus aureus S22 using 1 10^6CFU/ml measured after overnight incubation by broth double-dilution method; type: functional

`O=c1c2ccccc2sn1C1CCCC1` gave an MIC (Staphylococcus aureus [1]) of 7.8 µg/mL (≈ 35.6 µM), an MIC (Staphylococcus aureus [2]) of 2 µg/mL (≈ 9.12 µM) and an MIC (Staphylococcus aureus [3]) of 2 µg/mL (≈ 9.12 µM). The MIC (Staphylococcus aureus [4]) was 3.9 µg/mL (≈ 17.8 µM), the MIC (Staphylococcus aureus [5]) was 3.9 µg/mL (≈ 17.8 µM) and the MIC (Staphylococcus aureus [6]) was 2 µg/mL (≈ 9.12 µM). The MIC (Staphylococcus aureus [7]) was 3.9 µg/mL (≈ 17.8 µM), the MIC (Staphylococcus aureus [8]) was 0.5 µg/mL (≈ 2.28 µM) and the MIC (Staphylococcus aureus [9]) was 7.8 µg/mL (≈ 35.6 µM). For the same molecule, the MIC (Staphylococcus aureus [10]) was 7.8 µg/mL (≈ 35.6 µM), the MIC [11] was 2 µg/mL (≈ 9.12 µM) and the MIC (Enterococcus faecalis [12]) was > 125 µg/mL. The MIC (Enterococcus faecalis [13]) was > 125 µg/mL, the MIC (Enterococcus faecium) was > 125 µg/mL and the MIC (Enterococcus) was 2 µg/mL (≈ 9.12 µM). The MIC [14] was 2 µg/mL (≈ 9.12 µM) and the Activity [15] was > 20%.

With `CCCCCn1sc2ccccc2c1=O` the MIC (Staphylococcus aureus [1]) was 7.8 µg/mL (≈ 35.2 µM), the MIC (Staphylococcus aureus [16]) was 3.9 µg/mL (≈ 17.6 µM) and the MIC (Staphylococcus aureus [2]) was 3.9 µg/mL (≈ 17.6 µM). For the same molecule, the MIC (Staphylococcus aureus [17]) was 1 µg/mL (≈ 4.52 µM), the MIC (Staphylococcus aureus [3]) was 0.5 µg/mL (≈ 2.26 µM) and the MIC (Staphylococcus aureus [18]) was 2 µg/mL (≈ 9.04 µM). It also gave an MIC (Staphylococcus aureus [19]) of 3.9 µg/mL (≈ 17.6 µM), an MIC (Staphylococcus aureus [4]) of 2 µg/mL (≈ 9.04 µM) and an MIC (Staphylococcus aureus [20]) of 2 µg/mL (≈ 9.04 µM). For the same molecule, the MIC (Staphylococcus aureus [21]) was 2 µg/mL (≈ 9.04 µM), the MIC (Staphylococcus aureus [5]) was 3.9 µg/mL (≈ 17.6 µM) and the MIC (Staphylococcus aureus [22]) was 7.8 µg/mL (≈ 35.2 µM). The MIC (Staphylococcus aureus [23]) was 1 µg/mL (≈ 4.52 µM), the MIC (Staphylococcus aureus [6]) was 0.5 µg/mL (≈ 2.26 µM) and the MIC (Staphylococcus aureus [24]) was 2 µg/mL (≈ 9.04 µM). The MIC (Staphylococcus aureus [7]) was 2 µg/mL (≈ 9.04 µM), the MIC (Staphylococcus aureus [25]) was 2 µg/mL (≈ 9.04 µM) and the MIC (Staphylococcus aureus [26]) was 2 µg/mL (≈ 9.04 µM). The MIC (Staphylococcus aureus [27]) was 3.9 µg/mL (≈ 17.6 µM), the MIC (Staphylococcus aureus [28]) was 2 µg/mL (≈ 9.04 µM) and the MIC (Staphylococcus aureus [8]) was ≤ 0.25 µg/mL. For the same molecule, the MIC (Staphylococcus aureus [29]) was 2 µg/mL (≈ 9.04 µM), the MIC (Staphylococcus aureus [9]) was 3.9 µg/mL (≈ 17.6 µM) and the MIC (Staphylococcus aureus [30]) was 3.9 µg/mL (≈ 17.6 µM). It also gave an MIC (Staphylococcus aureus [31]) of 3.9 µg/mL (≈ 17.6 µM), an MIC (Staphylococcus aureus [32]) of 3.9 µg/mL (≈ 17.6 µM) and an MIC (Staphylococcus aureus [33]) of 3.9 µg/mL (≈ 17.6 µM). It also gave an MIC (Staphylococcus aureus [10]) of 3.9 µg/mL (≈ 17.6 µM), an MIC [11] of 3.9 µg/mL (≈ 17.6 µM) and an MIC (Enterococcus faecalis [12]) of 7.8 µg/mL (≈ 35.2 µM). For the same molecule, the MIC (Enterococcus faecalis [13]) was > 125 µg/mL, the MIC (Enterococcus faecium) was 15.6 µg/mL (≈ 70.5 µM) and the MIC (Enterococcus) was 1 µg/mL (≈ 4.52 µM). The MIC (Listeria monocytogenes) was 3.9 µg/mL (≈ 17.6 µM), the MIC [14] was 2 µg/mL (≈ 9.04 µM) and the Activity (Staphylococcus aureus [34]) was “Active”.

For `CC(C)Cn1c(=O)c2ccccc2[s+]1[O-]` (stereo not drawn), the MIC (Staphylococcus aureus [1]) was > 125 µg/mL, the MIC (Staphylococcus aureus [16]) was > 125 µg/mL and the MIC (Staphylococcus aureus [2]) was > 125 µg/mL. The MIC (Staphylococcus aureus [17]) was > 125 µg/mL, the MIC (Staphylococcus aureus [3]) was > 125 µg/mL and the MIC (Staphylococcus aureus [18]) was > 125 µg/mL. The MIC (Staphylococcus aureus [19]) was > 125 µg/mL, the MIC (Staphylococcus aureus [4]) was > 125 µg/mL and the MIC (Staphylococcus aureus [20]) was > 125 µg/mL. The MIC (Staphylococcus aureus [21]) was > 125 µg/mL, the MIC (Staphylococcus aureus [5]) was > 125 µg/mL and the MIC (Staphylococcus aureus [22]) was > 125 µg/mL. For the same molecule, the MIC (Staphylococcus aureus [23]) was > 125 µg/mL, the MIC (Staphylococcus aureus [6]) was > 125 µg/mL and the MIC (Staphylococcus aureus [24]) was > 125 µg/mL. The MIC (Staphylococcus aureus [7]) was > 125 µg/mL, the MIC (Staphylococcus aureus [25]) was > 125 µg/mL and the MIC (Staphylococcus aureus [26]) was > 125 µg/mL. For the same molecule, the MIC (Staphylococcus aureus [27]) was > 125 µg/mL, the MIC (Staphylococcus aureus [28]) was > 125 µg/mL and the MIC (Staphylococcus aureus [8]) was > 125 µg/mL. The MIC (Staphylococcus aureus [29]) was > 125 µg/mL, the MIC (Staphylococcus aureus [9]) was > 125 µg/mL and the MIC (Staphylococcus aureus [30]) was > 125 µg/mL. For the same molecule, the MIC (Staphylococcus aureus [31]) was > 125 µg/mL, the MIC (Staphylococcus aureus [32]) was > 125 µg/mL and the MIC (Staphylococcus aureus [33]) was > 125 µg/mL. The MIC (Staphylococcus aureus [10]) was > 125 µg/mL, the MIC [11] was > 125 µg/mL and the MIC (Enterococcus faecalis [12]) was > 125 µg/mL. For the same molecule, the MIC (Enterococcus faecalis [13]) was > 125 µg/mL, the MIC (Enterococcus faecium) was > 125 µg/mL and the MIC (Enterococcus) was > 125 µg/mL. For the same molecule, the MIC (Listeria monocytogenes) was > 125 µg/mL and the MIC [14] was > 125 µg/mL.
